Bioassay records: PubChem BioAssay, several laboratories
An excerpt weighted towards active compounds, which were near 4% of everything screened.
hERG protect = hERG (human) protection from proarrhythmic block. Q12809. CHO-hERG, FluxOR thallium flux, dofetilide IC70 present. activation (rescue from dofetilide block), less the hit threshold, % at 10 µM. 310,000 compounds, 0.51% hits. AID 1511;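 active means activation above the mean of controls blocked by dofetilide plus 5 SD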;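 further: thallium influx through hERG after potassium depolarization seen as dye fluorescence rise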
KCNK9 inh = human KCNK9 channel inhibition. HEK293 KCNK9, FluxOR thallium flux fluorescence; active compounds read low. B-score at 10 µM. 310,000 compounds, 1.2% hits. AID 488922;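 active means ratio B-score over 3 SD below the library mean, with starting fluorescence within 5 SD of its mean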;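 further: negative B-score means less thallium flux so channel inhibition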
KCNK3 block = human KCNK3 channel inhibition, primary screen | B-score at 10 µM | AID 602410 | 340,000 compounds, 0.84% hits | CHO-KCNK3 thallium flux, FluxOR fluorescence; active compounds read low | O14649;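 active means B-score under library mean minus 4 SD, starting fluorescence ratio at most library mean plus 5 SD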;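 further: more negative B-score means stronger inhibition of thallium flux through KCNK3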
Target sequence (O14649 whole entry, looked up): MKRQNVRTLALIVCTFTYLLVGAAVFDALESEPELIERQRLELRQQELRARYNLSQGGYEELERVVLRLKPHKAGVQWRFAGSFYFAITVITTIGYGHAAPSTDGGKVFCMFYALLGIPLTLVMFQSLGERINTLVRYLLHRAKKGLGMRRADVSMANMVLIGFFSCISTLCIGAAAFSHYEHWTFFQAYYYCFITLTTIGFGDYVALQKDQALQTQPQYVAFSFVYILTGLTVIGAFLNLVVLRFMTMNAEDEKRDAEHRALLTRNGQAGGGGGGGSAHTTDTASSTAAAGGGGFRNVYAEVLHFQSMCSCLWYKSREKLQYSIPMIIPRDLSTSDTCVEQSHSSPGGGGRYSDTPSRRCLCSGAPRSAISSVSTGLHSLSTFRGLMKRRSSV
KCNQ1 act = human KCNQ1 channel potentiation or activation; P51787; 310,000 compounds, 0.35% hits; CHO-K1 KCNQ1, thallium flux FluxOR fluorescence; active compounds read high; B-score at 10 µM; AID 2648;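 active means fluorescence ratio B-score, a plate-corrected score, at least three library SD, with initial intensity B-score within 5 SD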
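Material: CHO-K1 cells stably expressing KCNQ1. Medium: assay buffer for compound exposure, DMSO matched across wells. Reagent: K+/Tl+ depolarizing stimulus. Compound dosing: single-concentration screen. Times: 37 °C overnight plating, 90-min dark dye load, 20-min compound pretreatment. Technique: FluxOR Tl+ flux fluorescence.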
KCNQ1 inh = blocks the human KCNQ1 potassium channel. P51787. CHO-K1 KCNQ1, FluxOR thallium flux fluorescence; active compounds read high. B-score at 10 µM. 310,000 compounds, 1.3% hits;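 active means compounds whose thallium flux B-score, printed positive for inhibition, exceeds three library SD while starting fluorescence stays within three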;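 further: channel opened by potassium depolarization with thallium stimulus after 20 min compound exposure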
PHOSPHO1 block = blocks human PHOSPHO1 phosphatase activity; 290,000 compounds, 1.1% hits; inhibition, % at 13.3 µM; AID 1565; recombinant PHOSPHO1, absorbance phosphatase assay; Q8TCT1; in the data active means inhibition above about 60%
Target sequence (Q8TCT1 whole entry, looked up): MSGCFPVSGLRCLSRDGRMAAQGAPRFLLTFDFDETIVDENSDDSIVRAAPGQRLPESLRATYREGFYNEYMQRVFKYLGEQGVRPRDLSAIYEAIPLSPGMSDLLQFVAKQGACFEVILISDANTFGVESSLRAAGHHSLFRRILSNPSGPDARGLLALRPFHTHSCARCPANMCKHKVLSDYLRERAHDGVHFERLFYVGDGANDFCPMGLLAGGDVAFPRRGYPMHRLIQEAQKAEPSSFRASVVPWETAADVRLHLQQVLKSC
KCNQ1 inh valid = confirmation of human KCNQ1 potassium channel inhibitors | shares compounds with KCNQ1 inh | KCNQ1 cell line, FluxOR thallium flux fluorescence | inhibition, % at 10 µM | 1,600 compounds, 93% hits;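 active means primary screen active, with duplicate mean exceeding buffer control mean plus 3 SD of buffer wells, cut at about 28% in these data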;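 further: 0% = buffer control ratio and 100% = XE991 inhibitor control ratio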
CHO KCNQ1 ctr = KCNQ1 inhibitor counter-screen hit in parental CHO cells. shares compounds with KCNQ1 inh. parental CHO-K1, FluxOR thallium flux fluorescence ratio; active compounds read low; zero means no signal rise above baseline. fluorescence ratio (Tl flux) at 10 µM. 1,600 compounds, 21% hits;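 active means mean of duplicate thallium-flux fluorescence ratios in parental host cells more than 5 SD below the buffer control mean, cut at about 0.38 in these data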;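 further: ratio is peak minus minimum fluorescence divided by baseline fluorescence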
KCNQ1 ephys val = confirmation of human KCNQ1 potassium channel inhibitors by electrophysiology; calls only at 10 µM; AID 624120; 490 compounds, 20% hits; shares compounds with KCNQ1 inh; KCNQ1-CHO cells, automated patch clamp current;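 active means KCNQ1 current drop exceeding 3 SD of negative control wells, seen in both duplicate runs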;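 further: steady state current during a 2 s step from -80 to +40 mV; negative values mean current inhibition and positive values mean potentiation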
KCNQ2 inh = rat KCNQ2 inhibition in KCNQ1 inhibitor specificity screen. KCNQ2 cells, FluxOR thallium flux fluorescence. AID 651746. shares compounds with KCNQ1 inh. 1,600 compounds, 71% hits. inhibition, % at 10 µM;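 active means mean percent inhibition of the KCNQ2 thallium signal more than 5 SD above the buffer-only control wells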;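 further: KCNQ2 expressed in CHO cells; 0% = buffer control wells and 100% = XE-991 inhibitor control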
KCNQ1 KCNE1 spec = KCNQ1 inhibitor that also blocks human KCNQ1/KCNE1 channel; shares compounds with KCNQ1 inh; KCNQ1/KCNE1 cells, FluxOR thallium flux fluorescence; inhibition, % at 10 µM; 1,600 compounds, 77% hits; AID 652147;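 active means mean percent inhibition of duplicate wells above the buffer-only control mean plus 3 SD of those controls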;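 further: 0% = buffer only wells and 100% = XE-991 inhibitor control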
* = called active by the depositor.

COc1ccc2c(C)cc(SCC(=O)Nc3cc(C(N)=O)cc(C(N)=O)c3)nc2c1 was read as hERG protect -21.5, KCNK9 inh inactive, KCNK3 block inactive, KCNQ1 act inactive, KCNQ1 inh inactive and PHOSPHO1 block 46.5.
`O=C(NCc1ccccc1)c1cccc(COc2cccc(Cl)c2)c1` gave hERG protect -19.8, KCNK9 inh inactive, KCNK3 block -10.6*, KCNQ1 act inactive, KCNQ1 inh 8*, PHOSPHO1 block 33.8, KCNQ1 inh valid 125.5*, CHO KCNQ1 ctr 0.355*, KCNQ2 inh 94.7%* and KCNQ1 KCNE1 spec 156.0%*.
`Nc1nc(-c2cccc(Br)c2)cs1` gave hERG protect -8.1, KCNK9 inh inactive, KCNK3 block inactive, KCNQ1 act inactive, KCNQ1 inh inactive and PHOSPHO1 block 25.7.
Cc1cccc(CSCCNC(=S)Nc2ccccc2)c1 was read as hERG protect -14.4, KCNK9 inh inactive, KCNK3 block inactive, KCNQ1 act inactive, KCNQ1 inh 7*, PHOSPHO1 block -0.5, KCNQ1 inh valid 55.5*, CHO KCNQ1 ctr 0.53, KCNQ2 inh 65.0%* and KCNQ1 KCNE1 spec 98.5%*.
`COc1ccc(-c2nc(N3CCCCCC3)sc2C(=O)c2ccccc2)cc1` gave hERG protect -15.6, KCNK9 inh inactive, KCNK3 block inactive, KCNQ1 act inactive, KCNQ1 inh 7*, PHOSPHO1 block -20.6, KCNQ1 inh valid 55.5*, CHO KCNQ1 ctr 0.425, KCNQ2 inh 105.0%* and KCNQ1 KCNE1 spec 86.0%*.
Screening COc1ccc(Cl)cc1Nc1nc(C)nc2c1nnn2Cc1ccccc1 returned hERG protect -4.9, KCNK9 inh inactive, KCNK3 block inactive, KCNQ1 act inactive and KCNQ1 inh inactive.
For Cc1sc(NC(=O)c2oc3ccccc3c2C)c(C#N)c1C the results were hERG protect -8.8, KCNK9 inh inactive, KCNK3 block inactive, KCNQ1 act inactive, KCNQ1 inh inactive and PHOSPHO1 block 7.0.
COC(=O)c1ccc2c(=O)n(-c3ccccc3)c(SCN3C(=O)c4ccccc4C3=O)nc2c1 was read as hERG protect -7.6, KCNK9 inh inactive, KCNK3 block inactive, KCNQ1 act inactive, KCNQ1 inh 6*, PHOSPHO1 block -22.1, KCNQ1 inh valid 87.0*, CHO KCNQ1 ctr 0.513, KCNQ2 inh inactive and KCNQ1 KCNE1 spec 65.5%*.
For N#Cc1c(N)n[nH]c1-c1cc2c([nH]1)CCCC2 the results were hERG protect -4.6, KCNK9 inh inactive, KCNK3 block inactive, KCNQ1 act inactive, KCNQ1 inh inactive and PHOSPHO1 block -5.8.
For O=C(NCCc1ccccc1)c1cc2sccc2n1Cc1ccccc1 the results were hERG protect -12.3, KCNK9 inh inactive, KCNK3 block inactive, KCNQ1 act inactive, KCNQ1 inh inactive and PHOSPHO1 block 31.4.
Screening Cc1ccc(-c2nnn(CC(=O)N(CC(=O)NC3CCCC3)c3ccc(F)cc3)n2)o1 returned hERG protect -10.2, KCNK9 inh inactive, KCNK3 block inactive, KCNQ1 act inactive, KCNQ1 inh inactive and PHOSPHO1 block 40.5.
`Cc1nnsc1SCCNC(=O)Nc1ccc(Cl)cc1` gave hERG protect -9.6, KCNK9 inh inactive, KCNK3 block inactive, KCNQ1 act inactive, KCNQ1 inh 7*, PHOSPHO1 block 43.7, KCNQ1 inh valid 67.0*, CHO KCNQ1 ctr 0.519, KCNQ2 inh inactive and KCNQ1 KCNE1 spec 35.5%*.
Screening O=c1oc2c(-c3cccc(F)c3)cc(O)cc2s1 returned hERG protect -11.5, KCNK9 inh inactive, KCNK3 block inactive, KCNQ1 act inactive, KCNQ1 inh 11*, PHOSPHO1 block -125.4, KCNQ1 inh valid 73.5*, CHO KCNQ1 ctr 0.512, KCNQ2 inh inactive and KCNQ1 KCNE1 spec 64.0%*.
Screening COc1ccc(CC(=O)NCC2CCCN(Cc3ccc(OC(F)(F)F)cc3)C2)cc1 (stereo unspecified) returned hERG protect 0.8, KCNK9 inh inactive, KCNK3 block inactive, KCNQ1 act inactive, KCNQ1 inh inactive and PHOSPHO1 block 34.8.
Screening Cc1ccc(C)c(S(=O)(=O)N2CCN(C(=O)c3cc(-c4cccs4)nn3-c3ccccc3)CC2)c1 returned hERG protect -14.6, KCNK9 inh inactive, KCNK3 block inactive, KCNQ1 act inactive, KCNQ1 inh 9*, KCNQ1 inh valid 0.0, CHO KCNQ1 ctr 0.453, KCNQ2 inh 78.7%* and KCNQ1 KCNE1 spec 46.5%*.
For O=C(Nc1ccc(N2CCCCC2)c(Cl)c1)c1ccc2c(c1)OCCO2 the results were hERG protect -7.3, KCNK9 inh inactive, KCNK3 block inactive, KCNQ1 act inactive, KCNQ1 inh 9*, PHOSPHO1 block 9.7, KCNQ1 inh valid 86.5*, CHO KCNQ1 ctr 0.464, KCNQ2 inh 98.0%* and KCNQ1 KCNE1 spec 120.5%*.
CC(C)(C)c1ccc(OCCC(=O)Nc2cccc(S(=O)(=O)N3CCCC3)c2)cc1 was read as hERG protect -11.6, KCNK9 inh inactive, KCNK3 block inactive, KCNQ1 act inactive, KCNQ1 inh 8*, KCNQ1 inh valid 34.5*, CHO KCNQ1 ctr 0.492, KCNQ2 inh 83.7%* and KCNQ1 KCNE1 spec 66.0%*.
CC1(C)CC(=O)C2=C(C1)N1C(=C(C#N)C2c2ccc(Cl)cc2)N=C(N)c2ccccc21 (stereo unspecified) was read as hERG protect -11.4, KCNK9 inh inactive, KCNK3 block inactive, KCNQ1 act inactive, KCNQ1 inh 8*, PHOSPHO1 block -6.1, KCNQ1 inh valid 74.5*, CHO KCNQ1 ctr 0.412, KCNQ2 inh 77.0%* and KCNQ1 KCNE1 spec 70.5%*.
`CCOC(=O)Nc1ccc2c(c1)N(C(=O)CN1CCN(C)CC1)c1ccccc1S2` gave hERG protect -9.0, KCNK9 inh inactive, KCNK3 block inactive, KCNQ1 act inactive, KCNQ1 inh 9*, PHOSPHO1 block -22.3, KCNQ1 inh valid 0.0, CHO KCNQ1 ctr 0.453, KCNQ2 inh inactive and KCNQ1 KCNE1 spec 57.0%*.
